In ChEMBL document CHEMBL3400092 (2015):
Active and inactive are the calls of the source. No cut-off for these calls is given here.

What was measured:
CL1-5 = assay: Reduction in total wild type EGFR levels in gefinitib-insensitive and 24 hrs serum starved human CL1-5 cells at 10 uM pre-incubated for 1 hr before EGF stimulation for 30 mins by Western blot method; assay type: functional
Summary of the method: (§1)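 Cells in RPMI-1640 with 10% FBS were plated at 1×10^6 per 10-cm dish, cultured overnight, then kept serum-free for 24 h. They were pre-treated with 10 μM compound for 1 h, serum-free, then stimulated with EGF 20 ng/mL (20 min in methods, 30 min in legend). Whole-cell lysates, 40 μg/lane, were run on 10% SDS-PAGE, blotted to PVDF, probed for pan-EGFR and pEGFR (Tyr1068), and detected by ECL.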

[1] = tested on: Epidermal growth factor receptor (Homo sapiens), P00533 [L858R,T790M]; conditions: NCI-H1975, at 10 µM
Epidermal growth factor receptor (Homo sapiens), P00533 [L858R,T790M], sequence (P00533 whole entry T790M/L858R, looked up): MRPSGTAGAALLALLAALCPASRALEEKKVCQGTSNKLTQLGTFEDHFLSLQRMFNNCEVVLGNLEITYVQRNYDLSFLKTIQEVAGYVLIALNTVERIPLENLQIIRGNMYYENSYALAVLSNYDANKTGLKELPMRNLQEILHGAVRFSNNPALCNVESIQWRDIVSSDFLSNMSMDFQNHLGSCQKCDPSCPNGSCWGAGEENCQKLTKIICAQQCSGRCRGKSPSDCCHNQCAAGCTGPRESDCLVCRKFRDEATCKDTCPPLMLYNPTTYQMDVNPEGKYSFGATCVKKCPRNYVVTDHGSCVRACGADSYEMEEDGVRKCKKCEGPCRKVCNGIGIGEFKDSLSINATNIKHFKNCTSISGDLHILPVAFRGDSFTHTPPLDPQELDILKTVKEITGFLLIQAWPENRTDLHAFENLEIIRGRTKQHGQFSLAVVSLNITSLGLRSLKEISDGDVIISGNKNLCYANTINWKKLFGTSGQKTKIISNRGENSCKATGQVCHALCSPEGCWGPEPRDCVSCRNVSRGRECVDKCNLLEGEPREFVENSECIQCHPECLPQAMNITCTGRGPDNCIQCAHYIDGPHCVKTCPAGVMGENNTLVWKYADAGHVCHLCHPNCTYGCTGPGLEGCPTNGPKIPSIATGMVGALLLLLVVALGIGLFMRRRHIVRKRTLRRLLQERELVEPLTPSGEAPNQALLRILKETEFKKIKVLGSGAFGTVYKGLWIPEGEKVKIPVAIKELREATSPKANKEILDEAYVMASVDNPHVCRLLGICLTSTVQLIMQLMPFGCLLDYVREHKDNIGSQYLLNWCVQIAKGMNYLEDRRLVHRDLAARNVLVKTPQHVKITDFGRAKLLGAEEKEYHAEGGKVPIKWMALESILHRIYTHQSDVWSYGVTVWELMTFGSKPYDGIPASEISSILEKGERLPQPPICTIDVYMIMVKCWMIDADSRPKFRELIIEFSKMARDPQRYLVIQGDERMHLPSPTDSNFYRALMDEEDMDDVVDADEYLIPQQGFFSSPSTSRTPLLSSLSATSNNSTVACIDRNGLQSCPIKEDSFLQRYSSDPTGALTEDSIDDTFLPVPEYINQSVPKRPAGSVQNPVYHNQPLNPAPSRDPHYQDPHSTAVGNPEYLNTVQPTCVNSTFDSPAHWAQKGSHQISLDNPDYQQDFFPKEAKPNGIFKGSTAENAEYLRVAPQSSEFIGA

[2] = molecular target: Epidermal growth factor receptor (Homo sapiens) (UniProt P00533); conditions: CL1-5, at 10 µM
Epidermal growth factor receptor (Homo sapiens), sequence (P00533 whole entry): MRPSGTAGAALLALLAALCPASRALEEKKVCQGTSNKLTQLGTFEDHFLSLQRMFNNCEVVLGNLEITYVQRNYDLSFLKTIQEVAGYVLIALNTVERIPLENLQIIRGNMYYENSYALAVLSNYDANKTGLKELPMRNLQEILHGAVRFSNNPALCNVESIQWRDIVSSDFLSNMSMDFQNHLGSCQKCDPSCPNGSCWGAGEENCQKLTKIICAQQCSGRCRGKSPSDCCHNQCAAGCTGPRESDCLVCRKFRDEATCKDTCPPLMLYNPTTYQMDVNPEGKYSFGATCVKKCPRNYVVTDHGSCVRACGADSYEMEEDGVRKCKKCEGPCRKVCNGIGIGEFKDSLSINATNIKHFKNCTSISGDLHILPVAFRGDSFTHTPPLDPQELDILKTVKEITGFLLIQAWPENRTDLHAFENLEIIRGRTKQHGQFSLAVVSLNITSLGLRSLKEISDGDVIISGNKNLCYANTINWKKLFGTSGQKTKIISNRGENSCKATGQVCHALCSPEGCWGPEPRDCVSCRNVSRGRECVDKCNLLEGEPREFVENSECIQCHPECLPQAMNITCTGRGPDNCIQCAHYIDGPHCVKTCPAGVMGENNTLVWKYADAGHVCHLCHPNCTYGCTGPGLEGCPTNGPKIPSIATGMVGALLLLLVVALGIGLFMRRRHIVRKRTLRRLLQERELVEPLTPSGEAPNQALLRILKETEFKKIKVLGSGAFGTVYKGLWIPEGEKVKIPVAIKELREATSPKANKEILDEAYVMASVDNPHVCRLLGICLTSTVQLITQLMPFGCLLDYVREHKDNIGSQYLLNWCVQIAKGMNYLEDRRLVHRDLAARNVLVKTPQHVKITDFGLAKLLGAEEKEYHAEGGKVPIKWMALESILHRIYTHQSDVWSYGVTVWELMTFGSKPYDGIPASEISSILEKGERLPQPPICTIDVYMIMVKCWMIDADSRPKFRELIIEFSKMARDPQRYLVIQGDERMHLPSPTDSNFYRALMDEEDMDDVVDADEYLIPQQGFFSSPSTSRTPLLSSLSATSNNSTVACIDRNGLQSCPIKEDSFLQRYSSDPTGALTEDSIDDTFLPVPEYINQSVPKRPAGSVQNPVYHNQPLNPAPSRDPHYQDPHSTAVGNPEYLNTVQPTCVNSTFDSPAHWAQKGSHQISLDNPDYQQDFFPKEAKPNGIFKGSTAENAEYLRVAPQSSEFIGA

NCI-H1975 = assay: Reduction in total EGFR L858R and T790M mutant levels in gefinitib-resistant and 24 hrs serum starved human NCI-H1975 cells at 10 uM pre-incubated for 1 hr before EGF stimulation for 30 mins by Western blot method; assay type: functional, cell-based; summary of the method: as §1
IEC-18 = assay: (§2) Cytoprotective activity against 40 uM gefitinib-induced cytotoxicity in rat IEC-18 cells assessed as restoration of cell viability at 5 uM incubated for 24 hrs by MTT assay; assay type: functional
Summary of the method: (§3)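 IEC-18 rat intestinal epithelial cells, kept in DMEM with 10% FBS, were seeded at 5×10^3 cells/well and co-treated with compound and gefitinib for 24 h. Stocks were in DMSO, with final DMSO below 0.1%. MTT (0.5 mg/mL) was added for 1.5 h, then DMSO, and absorbance was read at 570 nm. Viability was expressed as proliferative index (%) relative to untreated cells (100%). Triplicate; Student t-test.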

[3] = as §2; assay type: functional; summary of the method: as §3

Row | SMILES | inhibition (CL1-5) | inhibition [1] | inhibition [2] | inhibition (NCI-H1975) | Activity (IEC-18) | Activity [3]
1 | COc1cc(/C=C/C(=O)/C(CCC(=O)O)=C(O)/C=C/c2ccc(OCCCC(=O)O)c(OC)c2)ccc1OCCCC(=O)O | inactive | inactive | inactive | inactive |  | 
2 | CCOC(=O)CCCOc1ccc(/C=C/C(=O)/C(CCC(=O)OCC)=C(O)/C=C/c2ccc(OCCCC(=O)OCC)c(OC)c2)cc1OC | inactive | inactive | inactive | inactive |  | 
3 | CCOC(=O)CC/C(C(=O)/C=C/c1ccc(O)c(OC)c1)=C(O)\C=C\c1ccc(O)c(O)c1 | Active | Active | Active | Active |  | 
4 | COc1cc(/C=C/C(O)=C/C(=O)/C=C/c2ccc(O)c(O)c2)ccc1O | inactive | Active | inactive | Active |  | 
5 | CCOC(=O)/C=C/C(C(=O)/C=C/c1ccc(O)c(O)c1)=C(O)\C=C\c1ccc(O)c(OC)c1 | inactive | inactive | inactive | inactive |  | 
6 | COc1cc(/C=C/C(=O)CC(=O)/C=C/c2ccc(O)c(OC)c2)ccc1O | Active |  |  | Active | Active | 
7 | CCOC(=O)CC/C(C(=O)/C=C/c1ccc(O)c(O)c1)=C(O)\C=C\c1ccc(O)c(O)c1 | Active | inactive | Active | inactive |  | 
8 | CCOC(=O)CC/C(C(=O)/C=C/c1cc(O)c(OC)c(OC)c1)=C(O)\C=C\c1cc(O)c(OC)c(OC)c1 | inactive | Active | Active |  |  | 
9 | COc1cc(F)c(/C=C/C(=O)/C=C(O)/C=C/c2cc(OC)c(OC)cc2F)cc1OC | Active | Active | Active | Active |  | 
10 | COc1cc(/C=C/C(=O)/C(CCC(=O)O)=C(O)/C=C/c2ccc(O)c(OC)c2)ccc1O | inactive | inactive | inactive | inactive |  | 
11 | O=C(O)CC/C(C(=O)/C=C/c1ccc(O)c(O)c1)=C(O)\C=C\c1ccc(O)c(O)c1 | inactive | inactive | inactive | inactive |  | 
12 | COc1cc(OC)c(OC)cc1/C=C/C(O)=C/C(=O)/C=C/c1ccc(OC)c(OC)c1 | Active | Active | Active | Active |  | 
13 | COc1cc(OC)c(OC)cc1/C=C/C(=O)/C=C(O)/C=C/c1cc(OC)c(OC)cc1OC | Active | Active | Active | Active |  | 
14 | COc1cc(/C=C/C(=O)/C(CCC(=O)O)=C(O)/C=C/c2ccc(O)c(O)c2)ccc1O | inactive | inactive | inactive | inactive |  | 
15 | COc1ccc(/C=C/C(=O)/C=C(O)/C=C/c2ccc(OC)c(OC)c2)cc1O | Active | Active | Active | Active | Active | 
16 | COc1cc(/C=C/C(=O)/C(C(C)=O)=C(O)/C=C/c2ccc(O)c(OC)c2)ccc1O | Active | Active | Active | Active |  | 
17 | COc1cc(/C=C/C(=O)/C=C(O)/C=C/c2cc(O)c(OC)c(OC)c2)cc(O)c1OC | inactive | inactive | inactive | inactive |  | 
18 | CCOC(=O)/C=C/C(C(=O)/C=C/c1ccc(OC)c(OC)c1)=C(O)\C=C\c1ccc(OC)c(OC)c1 | inactive | inactive | inactive | inactive |  | 
19 | CCOC(=O)CC/C(C(=O)/C=C/c1ccc(OC)c(OC)c1)=C(O)\C=C\c1ccc(OC)c(OC)c1 | inactive | inactive | inactive | inactive |  | 

Row | SMILES | inhibition (CL1-5) | inhibition [1] | inhibition [2] | inhibition (NCI-H1975) | Activity (IEC-18) | Activity [3]
20 | COc1ccc(/C=C/C(=O)/C=C(O)/C=C/c2ccc(OC)c(OC)c2)cc1OC | Active | Active | Active | Active | Active | 
21 | COC(=O)COc1ccc(/C=C/C(=O)/C=C(O)/C=C/c2ccc(OCC(=O)OC)c(OC)c2)cc1OC | inactive | inactive | inactive | inactive |  | 
22 | COc1cc(/C=C/C(=O)/C=C(O)/C=C/c2ccc(OCC(=O)Nc3ccccc3)c(OC)c2)ccc1OCC(=O)Nc1ccccc1 | inactive | inactive | inactive | inactive |  | 
23 | COc1cc(/C=C/C(=O)/C=C(O)/C=C/c2ccc(OCC(=O)O)c(OC)c2)ccc1OCC(=O)O | inactive | inactive | inactive | inactive |  | 
24 | COc1ccc(/C=C/C(=O)/C=C(O)/C=C/c2ccc(OC)c(OC)c2OC)cc1OC | Active | Active | Active | Active |  | 
25 | CCOC(=O)CCCOc1ccc(/C=C/C(=O)/C=C(O)/C=C/c2ccc(OCCCC(=O)OCC)c(OC)c2)cc1OC | inactive | inactive | inactive | inactive |  | 
26 | COc1cc(/C=C/C(O)=C/C(=O)/C=C/c2ccc(O)cc2)ccc1O | inactive | inactive | inactive | inactive |  | 
27 | COc1cc(/C=C/C(=O)/C=C(O)/C=C/c2ccc(OCCCC(=O)O)c(OC)c2)ccc1OCCCC(=O)O | inactive | inactive | inactive | inactive |  | 
28 | O=C(/C=C(O)/C=C/c1ccc(O)c(O)c1)/C=C/c1ccc(O)c(O)c1 | Active | Active | Active | inactive |  | <=80%
29 | CCOC(=O)CC/C(C(=O)/C=C/c1cc(OC)c(O)c(OC)c1)=C(O)\C=C\c1cc(OC)c(O)c(OC)c1 | inactive | inactive | inactive | inactive |  | 
30 | COc1ccc(CCC(=O)CC(O)CCc2ccc(OC)c(OC)c2)cc1OC (stereo not given) | inactive | inactive | inactive | inactive |  | 
31 | COc1ccc(/C=C/C(=O)/C(C)=C(O)/C=C/c2ccc(OC)c(OC)c2)cc1OC | Active | Active | Active | Active |  | 
32 | CCOC(=O)CC/C(C(=O)/C=C/c1ccc(OCC(=O)OC)c(OC)c1)=C(O)\C=C\c1ccc(OCC(=O)OC)c(OC)c1 | inactive | inactive | inactive | inactive |  | 
33 | COc1ccc(/C=C/C(=O)/C=C(O)/C=C/c2ccc(OC)c(OC)c2OC)c(OC)c1OC | Active | Active | Active | Active |  | 
34 | CCOC(=O)CC/C(C(=O)/C=C/c1ccc(OC)c(OC)c1)=C(O)\C=C\c1ccc(O)c(OC)c1 | Active | Active | Active | Active |  | 
35 | CCOC(=O)CC/C(C(=O)/C=C/c1ccc(O)c(OC)c1)=C(O)\C=C\c1ccc(O)c(OC)c1 | Active | inactive | Active | inactive |  | 
36 | COc1cc(/C=C/C(O)=C/C(=O)/C=C/c2ccc(OC)c(OC)c2)ccc1O | Active | Active | Active | Active | Active | 
37 | CCOC(=O)/C=C/C(C(=O)/C=C/c1ccc(O)c(OC)c1)=C(O)\C=C\c1ccc(O)c(OC)c1 | inactive | inactive | inactive | inactive |  | 
